Measured values reported in ChEMBL document CHEMBL5653617, “Inhibition of BRD4 attenuates tumor cell self-renewal and suppresses stem cell signaling in MYC driven medulloblastoma” (Oncotarget, 2014).
The source made the active and inactive calls.

What was measured:
Daoy [1] = experiment: Induction of senescence in human Daoy cells assessed as increase in p27 protein expression at 300 nM by immunoblot analysis; format: functional, cell-based
Procedure, shortened: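 Protein lysates prepared in RIPA buffer with protease inhibitors. Standard western blot with HRP-conjugated secondary antibodies and chemiluminescent detection.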

Daoy [2] = experiment: In vivo inhibition of BRD4 in athymic nude mouse xenografted with human Daoy cells assessed as reduction in SOX2 protein expression in tumor at 50 mg/kg, ip measured after 5 days by immunofluorescence analysis; format: functional, organism-based; conditions: time 5.0 day
Procedure, shortened: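 Tumors from Daoy flank xenografts in nude mice treated 50 mg/kg i.p. or DMSO vehicle for 5 days, then sacrificed. SOX2 protein detected by immunofluorescence on tumor sections.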

D458 Med [3] = experiment: Induction of cell cycle arrest in human D458 Med cells assessed as G2/M phase cells at 300 nM incubated for 48 hrs by flow cytometry analysis (reference value: 18.72 +/- 2.62%); format: functional
[4] = target: Bromodomain-containing protein 4 (Homo sapiens) (UniProt O60885); conditions: D283 Med, dose 300.0 nM
[5] = target: Bromodomain-containing protein 4 (Homo sapiens) (UniProt O60885); conditions: D458 Med, dose 300.0 nM
Daoy [6] = experiment: Induction of cell cycle arrest in human Daoy cells assessed as S phase cells at 300 nM incubated for 48 hrs by flow cytometry analysis (reference value: 15.39 +/- 1.73%); format: functional
D425 Med [7] = experiment: Induction of cell cycle arrest in human D425 Med cells assessed as G2/M phase cells at 300 nM incubated for 48 hrs by flow cytometry analysis (reference value: 37 +/- 0.47%); format: functional
D425 Med [8] = experiment: Induction of cell cycle arrest in human D425 Med cells assessed as S phase cells at 300 nM incubated for 48 hrs by flow cytometry analysis (reference value: 28.96 +/- 0.89%); format: functional
[9] = target: Bromodomain-containing protein 4 (Homo sapiens) (UniProt O60885); conditions: D425 Med, dose 300.0 nM
[10] = target: Bromodomain-containing protein 4 (Homo sapiens) (UniProt O60885); conditions: D283 Med, dose 300.0 nM; remark: listed apart in the source
Daoy [11] = experiment: Induction of cell cycle arrest in human Daoy cells assessed as accumulation of cells at G1 phase at 300 nM incubated for 48 hrs by flow cytometry analysis (reference value: 50.67 +/- 3.19%); format: functional
Daoy [12] = experiment: Induction of senescence in human Daoy cells assessed as increase in p21 mRNA expression at 300 nM by RT-qPCR analysis; format: functional, cell-based
Procedure, shortened: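 Cells treated with 300 nM drug or DMSO. p16, p21 and p27 mRNA measured by TaqMan qPCR with ΔΔCt quantitation, in triplicate.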

[13] = target: Bromodomain-containing protein 4 (Homo sapiens) (UniProt O60885); conditions: D425 Med, dose 300.0 nM; remark: listed apart in the source
[14] = target: Bromodomain-containing protein 4 (Homo sapiens) (UniProt O60885); conditions: Daoy, dose 100.0 nM, time 24-72 hrs, TDE = time-dependent effect
Daoy [15] = experiment: Downregulation of CENPF gene expression in human Daoy cells at 300 nM by GSEA method; format: functional, cell-based
Procedure, shortened: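 Daoy cells treated with DMSO or 300 nM drug. RNA extracted and hybridized to Affymetrix HG-ST2.0 arrays. Analysis in R/Bioconductor with gene set enrichment analysis. Regulated transcripts defined as p < 0.05, FDR < 0.05, fold change < 0.67 (down) or > 1.5 (up).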

Daoy [16] = experiment: Antitumor activity against human Daoy cells xenografted in athymic nude mice assessed as inhibition of proliferation at 50 mg/kg, ip measured after 5 days by Ki67 staining based analysis; format: functional, organism-based; conditions: time 5.0 day
Procedure, shortened: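 Daoy cells (1.0×10^7 in PBS) injected into the flank of athymic nude mice. Once tumors were palpable, drug given 50 mg/kg i.p. with DMSO as vehicle control. Animals were sacrificed after a 5-day treatment. Tumors were assessed by Ki67 IHC and by senescence-associated β-galactosidase staining.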

Daoy [17] = experiment: Inhibition of E2F1 activity in human Daoy cells at 100 to 300 nM by luciferase based reporter assay; format: functional, cell-based; conditions: dose 100-300 nM
Procedure, shortened: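 Cignal pathway reporter system using an E2F1-responsive luciferase reporter. Cells seeded in 24-well plates and transfected with Surefect. DMSO or drug added 8 h later, then incubated a further 24 h before luciferase readout.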

[18] = target: Bromodomain-containing protein 4 (Homo sapiens) (UniProt O60885); conditions: Daoy, dose 300.0 nM
[19] = target: Bromodomain-containing protein 4 (Homo sapiens) (UniProt O60885); conditions: D458 Med, dose 300.0 nM; remark: listed apart in the source
Medulloblastoma cell = experiment: Cytotoxicity against patient-derived Medulloblastoma cells assessed as reduction in cell viability at 300 nM by LDH assay; format: functional, cell-based; conditions: Homo sapiens
Procedure, shortened: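 Primary tumor slices cultured as described and treated daily from day 5 with DMSO, 300 nM drug, or mitomycin C (50 ug/mL). Spent medium was collected at each change and stored at -80 °C. LDH activity was measured by kit and normalized to the mitomycin C treatment.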

D458 Med [20] = experiment: Antiproliferative activity in human D458 Med cells assessed as inhibition of cell growth at 300 nM by flow cytometry analysis; format: functional, cell-based
Procedure, shortened: (§1)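 ViaCount flow cytometric cell count. Cells seeded in medium, DMSO or drug added 24 h later, cultured a further 48 h. Cells then pelleted, washed, stained with Viacount reagent and counted on a Guava cytometer. Vehicle control DMSO.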

[21] = target: Bromodomain-containing protein 4 (Homo sapiens) (UniProt O60885); conditions: D283 Med, dose 300.0 nM; remark: listed apart in the source
[22] = target: Bromodomain-containing protein 4 (Homo sapiens) (UniProt O60885); conditions: D458 Med, dose 300.0 nM; remark: listed apart in the source
[23] = target: Bromodomain-containing protein 4 (Homo sapiens) (UniProt O60885); conditions: D283 Med, time 24-48 hrs
[24] = target: Bromodomain-containing protein 4 (Homo sapiens) (UniProt O60885); conditions: D425 Med, dose 300.0 nM; remark: listed apart in the source
Daoy [25] = experiment: Antiproliferative activity in human Daoy cells assessed as inhibition of cell growth at 300 nM by flow cytometry analysis; format: functional, cell-based; procedure, shortened: as §1
Daoy [26] = experiment: Induction of cell cycle arrest in human Daoy cells assessed as G2/M phase cells at 300 nM incubated for 48 hrs by flow cytometry analysis (reference value: 33.94 +/- 1.46%); format: functional
[27] = target: Bromodomain-containing protein 4 (Homo sapiens) (UniProt O60885); conditions: D283 Med, dose 300.0 nM; remark: listed apart in the source
D283 Med = experiment: Inhibition of colony formation in human D283 Med cells at 100 to 300 nM incubated for 8 to 11 days by NBT staining based methyl cellulose colony growth assay; format: functional, cell-based; conditions: dose 100-300 nM, time 8-11 day
Procedure, shortened: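 500 cells/well suspended in DMEM with methyl cellulose (1.3% final) containing 150 or 300 nM drug or DMSO, plated in triplicate. Colonies formed over 8–11 days, then stained with NBT (1 mg/ml) for 24 h at 37 °C. Colonies of ≥50 cells counted.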

For Cc1sc2c(c1C)C(c1ccc(Cl)cc1)=N[C@@H](CC(=O)OC(C)(C)C)c1nnc(C)n1-2, the Activity (Daoy [1]) was “Active”, the inhibition (Daoy [2]) was “Active” and the Activity (D458 Med [3]) was 23.266%. The inhibition [4] was “Active”, the inhibition [5] was “Active” and the Activity (Daoy [6]) was 3.736%. The Activity (D425 Med [7]) was 31%, the Activity (D425 Med [8]) was 28.636% and the inhibition [9] was “Active”. The inhibition [10] was “Active”, the Activity (Daoy [11]) was 79.416% and the Activity (Daoy [12]) was “Active”. For the same compound, the inhibition [13] was “Active”, the inhibition [14] was “Tde” and the Activity (Daoy [15]) was “Active”. The Activity (Daoy [16]) was “Active”, the inhibition (Daoy [17]) was “Active” and the inhibition [18] was “Active”. For the same compound, the inhibition [19] was “Active”, the Activity (Medulloblastoma cell) was “inactive” and the Activity (D458 Med [20]) was “Active”. The inhibition [21] was “Active”, the inhibition [22] was “Active” and the inhibition [23] was “Active”. For the same compound, the inhibition [24] was “Active”, the Activity (Daoy [25]) was “Active” and the Activity (Daoy [26]) was 16.813%. For the same compound, the inhibition [27] was “Active” and the inhibition (D283 Med) was “Active”.
